From ChEMBL document CHEMBL1140077, “Lipid-lowering (hetero)aromatic tetrahydro-1,4-oxazine derivatives with antioxidant and squalene synthase inhibitory activity” (J Med Chem, 2008)

Experiments:
Rattus norvegicus [1] = test: Decrease in total cholesterol level in Fischer 344 rat plasma at 56 umol/kg, ip after 24 hrs; format: functional; set-up: scale not given: the % may be the effect or the level left
Method in brief: (§1)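 Male Fischer-344 rats (180-220 g) made hyperlipidemic with Triton WR 1339 (200 mg/kg ip, aqueous); 1 h later compound (56 µmol/kg) in saline or saline alone given ip. Aortic blood taken at 24 h; plasma total cholesterol, LDL-C and triglycerides measured with kits in duplicate; mean of 8-10 rats per compound.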

Liver microsomes = test: Inhibition of lipid peroxidation in heat-inactivated rat liver microsomes after 45 mins; format: functional, Microsome
Method in brief: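 Heat-inactivated liver microsomes from untreated rats (2.5 mg protein/mL) with 0.2 mM ascorbate in Tris-HCl/KCl (50/150 mM, pH 7.4), compound 10 µM-1 mM in DMSO; started with FeSO4 (10 µM), 37 °C 45 min. TBAR read at 535 vs 600 nm; duplicates; IC50 as mean concentration giving 50% inhibition of peroxidation.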

Rattus norvegicus [2] = test: Decrease in LDL-cholesterol level in Fischer 344 rat plasma at 56 umol/kg, ip after 24 hrs; format: functional; set-up: scale not given: the % may be the effect or the level left; method in brief: as §1
Squalene synthase = biological target: T1, Squalene synthase (Rattus norvegicus, UniProt Q02769); test: Inhibition of squalene synthase in rat liver microsome measured by conversion of [3H]FPP to squalene; format: microsomes
T1 sequence (Q02769 whole entry): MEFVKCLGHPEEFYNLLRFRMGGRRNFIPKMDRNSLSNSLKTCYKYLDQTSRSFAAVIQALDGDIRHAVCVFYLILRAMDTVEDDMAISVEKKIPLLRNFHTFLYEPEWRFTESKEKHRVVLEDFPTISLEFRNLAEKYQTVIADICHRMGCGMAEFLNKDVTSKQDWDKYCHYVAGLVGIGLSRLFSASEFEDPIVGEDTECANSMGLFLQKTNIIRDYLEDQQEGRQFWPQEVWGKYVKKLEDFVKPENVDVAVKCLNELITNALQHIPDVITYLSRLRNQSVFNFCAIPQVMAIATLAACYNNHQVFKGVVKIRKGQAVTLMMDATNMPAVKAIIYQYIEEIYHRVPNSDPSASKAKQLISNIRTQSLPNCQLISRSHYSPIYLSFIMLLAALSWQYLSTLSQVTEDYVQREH
Method in brief: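 Rat liver microsomes (18 µg protein/mL) in 50 mM phosphate pH 7.4 with 10 mM MgCl2, 0.5 mM NADPH, compound in ethanol; preincubated 10 min 37 °C, started with [3H]FPP (0.5 µM), 10 min 37 °C. Stopped with ethanolic KOH, 65 °C 30 min, petroleum ether extract counted by scintillation; triplicates, IC50 from mean.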

Rattus norvegicus [3] = test: Decrease in triglyceride level in Fischer 344 rat plasma at 56 umol/kg, ip after 24 hrs; format: functional; set-up: scale not given: the % may be the effect or the level left; method in brief: as §1

Compound | IC50 (Liver microsomes) | IC50 (Squalene synthase) | Activity (Rattus norvegicus [1]) | Activity (Rattus norvegicus [2]) | Activity (Rattus norvegicus [3])
CN1CC(O)(c2ccc(-c3ccc(F)cc3)cc2)OC2CCCCC21 (stereo not given) | 420 µM | 28 µM | 41% | 33% | 94%
CN1CC(O)(c2ccc(-c3nc4ccccc4s3)cc2)OC2CCCCC21 (stereo not given) | 202 µM | 6 µM | 0% | 24% | 0%
CN1CCOC(O)(c2ccc(-c3ccccc3F)cc2)C1 (stereo not given) | 182 µM | 40 µM | 67% | 82% | 64%
CN1CC(O)(c2ccc(-c3ccccc3F)cc2)OC2CCCCC21 (stereo not given) | 490 µM | 42 µM | 18% | 47% | 25%
CN1CCOC(O)(c2ccc(-c3ccc(Br)cc3)cc2)C1 (stereo not given) | 220 µM | 6 µM | 47% | 36% | 51%
OC1(c2ccc(-c3ccccc3F)cc2)CN2CCCCC2CO1 (stereo not given) | 390 µM | 10 µM | 5% | 11% | 15%
CN1CC(O)(c2ccc(-c3ccccc3)cc2)OC2CCCCC21 (stereo not given) | 450 µM | 36 µM | 54% | 51% | 49%
CN1CCOC(O)(c2ccc(-c3ccc(Cl)cc3)cc2)C1 (stereo not given) | 111 µM | 9 µM | 63% | 57% | 70%
CN1CC(O)(c2ccc(-c3ccc(Br)s3)cc2)OC2CCCCC21 (stereo not given) | 160 µM | 1 µM | 35% | 45% | 26%
CN1CC(O)(c2ccc(-c3ccc(Br)cc3)cc2)OC2CCCCC21 (stereo not given) | 200 µM | 4 µM | 23% | 53% | 7%
CN1CC(O)(c2ccc(-c3cccs3)cc2)OC2CCCCC21 (stereo not given) | 20 µM | 10 µM | 45% | 46% | 47%
CN1CCOC(O)(c2ccc(-c3ccc(F)cc3)cc2)C1 (stereo not given) | 330 µM | 23 µM | 23% | 36% | 18%

More lines, in order of falling IC50 (Liver microsomes), values ahead:

IC50 (Liver microsomes) | IC50 (Squalene synthase) | Compound | Activity (Rattus norvegicus [1]) | Activity (Rattus norvegicus [2]) | Activity (Rattus norvegicus [3])
187 µM | 5 µM | OC1(c2ccc(-c3nc4ccccc4s3)cc2)CN2CCCCC2CO1 (stereo not given) | 55% | 41% | 46%
180 µM | 9 µM | CN1CC(O)(c2ccc(-c3ccc(Cl)cc3)cc2)OC2CCCCC21 (stereo not given) | 11% | 29% | 41%
178 µM | 15 µM | OC1(c2ccc(-c3ccc(Cl)cc3)cc2)CN2CCCCC2CO1 (stereo not given) | 44% | 35% | 52%
174 µM | 7 µM | OC1(c2ccc(-c3cccs3)cc2)CN2CCCCC2CO1 (stereo not given) | 43% | 46% | 29%
164 µM | 7 µM | OC1(c2ccc(-c3ccc(Br)s3)cc2)CN2CCCCC2CO1 (stereo not given) | 36% | 35% | 37%
162 µM | 10 µM | OC1(c2ccc(-c3ccc(F)cc3)cc2)CN2CCCCC2CO1 (stereo not given) | 27% | 11% | 95%
139 µM | 3 µM | OC1(c2ccc(-c3ccc(Br)cc3)cc2)CN2CCCCC2CO1 (stereo not given) | 17% | 6% | 17%
113 µM | 2 µM | CN1CCOC(O)(c2ccc(-c3nc4ccccc4s3)cc2)C1 (stereo not given) | 46% | 53% | 44%
87 µM | 5 µM | CN1CCOC(O)(c2ccc(-c3cccs3)cc2)C1 (stereo not given) | 48% | 61% | 38%
51 µM | 13 µM | CN1CCOC(O)(c2ccc(-c3ccc(Br)s3)cc2)C1 (stereo not given) | 43% | 26% | 35%
